Measured values as given in the M2OR odorant receptor database.

Target: T1, OR1A1 (Homo sapiens) (UniProt Q9P1Q5)
T1 sequence (whole entry): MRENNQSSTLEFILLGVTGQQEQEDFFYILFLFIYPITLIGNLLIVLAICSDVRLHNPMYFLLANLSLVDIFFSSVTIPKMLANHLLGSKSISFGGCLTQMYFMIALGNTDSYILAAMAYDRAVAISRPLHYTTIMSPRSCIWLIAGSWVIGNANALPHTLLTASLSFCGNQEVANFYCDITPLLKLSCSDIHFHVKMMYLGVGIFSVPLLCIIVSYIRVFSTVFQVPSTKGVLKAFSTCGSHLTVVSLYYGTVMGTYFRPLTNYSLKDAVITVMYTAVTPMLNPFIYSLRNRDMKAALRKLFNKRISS
Settings: stereoisomer not certain
How it was run: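 Values were gathered from published papers (main text and supplementary material), with extra details requested from the original authors when needed, and checked for typos and inconsistencies. Each receptor–molecule pair is called responsive (active) if the original authors judged the measured signal statistically different from baseline, and non-responsive (inactive) otherwise. Assay methods varied by source, often transient mammalian cell-line luciferase assays. Recorded details include cell line, G-protein, co-transfected protein and tags.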

Odorant receptor agonist call, active:
CC(CC=O)CCCC(C)(C)O (stereo unspecified)
CCOC(=O)Cc1cccc(Br)c1
C=CC(O)CCCCC (stereo unspecified)
O=C1CCOc2ccccc21

Odorant receptor agonist call, inactive:
CC(C)=CCCC(C)=CC#N
CCCCC(CC)CCC(=O)O (stereo unspecified)
CC(=O)CCc1ccc(O)cc1
COc1cccc(OC)c1O
Cc1occc1S
CC=CC(=O)C1=C(C)C=CCC1(C)C
CCOC(=O)CCC(C)C
O=C([O-])CCCCC(=O)[O-].[H+].[H+]
COc1nccnc1CC(C)C
CCCCS
CC(=O)c1ccccc1N
COc1ccc(C)cc1O
CC12CCC(CC1=O)C2(C)C (stereo unspecified)
CCOC(=O)C(C)C
CCCCCCCC(=O)[O-].[H+]
CCCC(O)CC(=O)OCC (stereo unspecified)
COc1ccc2ccc(=O)oc2c1
OCCc1ccccc1
CCCCCCCCC(=O)O
CCCCC(=O)C(C)=O
CCC(=O)C1=NCCC1
CCCCCOC(=O)CCCCC
CC(=O)C(C)O (stereo unspecified)
CCCCCCOC(C)=O
CCC(C)COC(C)=O (stereo unspecified)
Cc1occc(=O)c1O
CCCSSCCC
CCC(=O)O
CCCCOC(=O)C(C)OC(=O)CCC (stereo unspecified)
CC(=O)CC(C)(C)S
Cc1cccc(C)c1O
CC(C)=CC1CC(C)CCO1 (stereo unspecified)
